Measurements from BindingDB's records for doi:10.1016/j.bmcl.2009.08.072 (Glaxosmithkline, 2010).

What was measured:
Presenilin-1 [1] = target: T1, Presenilin-1 (Homo sapiens, UniProt P49768); test: Inhibition of gamma-secretase in human SHSY5Y cells expressing human recombinant APP assessed as amyloid beta40 formation by ELISA
How it was run: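 SH-SY5Y cells overexpressing human APP Swedish variant exposed to compound for 48 h; Aβ40 (and Aβ42) in the cell medium quantified by ELISA, either Meso Scale Discovery or AlphaLISA format. Compounds also cross-screened for inhibition of Notch processing.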

Presenilin-1 [2] = target: T1, Presenilin-1; test: Inhibition of gamma-secretase in human SHSY5Y cells expressing human recombinant APP assessed as amyloid beta42 formation by ELISA
How it was run: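 SH-SY5Y cells overexpressing human APP Swedish variant were incubated with compound for 48 h. Secreted Aβ42 and Aβ40 were measured by immunoassay (MSD electrochemiluminescence or AlphaLISA).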

CC(C)[C@H](O)C(=O)N[C@@H](C)C(=O)NC1C(=O)N(C)CCc2ccccc21 (stereo partly drawn) [(2S)-2-hydroxy-3-methyl-N-[(1S)-1-{[(1S)-3-methyl-2-oxo-2,3,4,5-tetrahydro-1H-3-benzazepin-1-yl]carbamoyl}ethyl]butanamide]
IC50 (Presenilin-1 [1]): 40 nM | IC50 (Presenilin-1 [2]): 40 nM
